Results taken from ChEMBL document CHEMBL5696442, “Discovery of type II inhibitors of TGFβ-activated kinase 1 (TAK1) and mitogen-activated protein kinase kinase kinase kinase 2 (MAP4K2)” (J Med Chem, 2015).
Calls of active or inactive are those of the source. No cut-off for these calls is given here.

Key:
[1] = biological target: Serine/threonine-protein kinase BRSK1 (Homo sapiens) (UniProt Q8TDC3); experiment: Inhibition of BRSK1 (unknown origin) at 10 uM by Ambit Kinomescan binding assay
[2] = biological target: Serine/threonine-protein kinase Nek7 (Homo sapiens) (UniProt Q8TDX7); experiment: Inhibition of NEK7 K1 labeling site in human Huh-7 cells at 10 uM by KiNativ Profiling analysis relative to control; format: cell-based
Serine/threonine-protein kinase Nek7 (Homo sapiens), sequence (Q8TDX7 whole entry, looked up): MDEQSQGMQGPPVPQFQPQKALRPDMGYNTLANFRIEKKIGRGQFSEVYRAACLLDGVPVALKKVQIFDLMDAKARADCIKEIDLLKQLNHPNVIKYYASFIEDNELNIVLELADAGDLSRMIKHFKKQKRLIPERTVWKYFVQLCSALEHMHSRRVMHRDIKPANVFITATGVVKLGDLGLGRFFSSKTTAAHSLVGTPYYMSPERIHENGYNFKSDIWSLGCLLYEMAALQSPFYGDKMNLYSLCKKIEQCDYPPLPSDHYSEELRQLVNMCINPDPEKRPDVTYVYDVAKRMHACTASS

[3] = biological target: Mitogen-activated protein kinase kinase kinase kinase 4 (Homo sapiens, UniProt O95819); experiment: Inhibition of ZC1 Lys2 labeling site in human A-375 cells at 5 uM by KiNativ Profiling analysis relative to control; format: cell-based
Mitogen-activated protein kinase kinase kinase kinase 4, sequence (O95819 2-1239 limits assumed): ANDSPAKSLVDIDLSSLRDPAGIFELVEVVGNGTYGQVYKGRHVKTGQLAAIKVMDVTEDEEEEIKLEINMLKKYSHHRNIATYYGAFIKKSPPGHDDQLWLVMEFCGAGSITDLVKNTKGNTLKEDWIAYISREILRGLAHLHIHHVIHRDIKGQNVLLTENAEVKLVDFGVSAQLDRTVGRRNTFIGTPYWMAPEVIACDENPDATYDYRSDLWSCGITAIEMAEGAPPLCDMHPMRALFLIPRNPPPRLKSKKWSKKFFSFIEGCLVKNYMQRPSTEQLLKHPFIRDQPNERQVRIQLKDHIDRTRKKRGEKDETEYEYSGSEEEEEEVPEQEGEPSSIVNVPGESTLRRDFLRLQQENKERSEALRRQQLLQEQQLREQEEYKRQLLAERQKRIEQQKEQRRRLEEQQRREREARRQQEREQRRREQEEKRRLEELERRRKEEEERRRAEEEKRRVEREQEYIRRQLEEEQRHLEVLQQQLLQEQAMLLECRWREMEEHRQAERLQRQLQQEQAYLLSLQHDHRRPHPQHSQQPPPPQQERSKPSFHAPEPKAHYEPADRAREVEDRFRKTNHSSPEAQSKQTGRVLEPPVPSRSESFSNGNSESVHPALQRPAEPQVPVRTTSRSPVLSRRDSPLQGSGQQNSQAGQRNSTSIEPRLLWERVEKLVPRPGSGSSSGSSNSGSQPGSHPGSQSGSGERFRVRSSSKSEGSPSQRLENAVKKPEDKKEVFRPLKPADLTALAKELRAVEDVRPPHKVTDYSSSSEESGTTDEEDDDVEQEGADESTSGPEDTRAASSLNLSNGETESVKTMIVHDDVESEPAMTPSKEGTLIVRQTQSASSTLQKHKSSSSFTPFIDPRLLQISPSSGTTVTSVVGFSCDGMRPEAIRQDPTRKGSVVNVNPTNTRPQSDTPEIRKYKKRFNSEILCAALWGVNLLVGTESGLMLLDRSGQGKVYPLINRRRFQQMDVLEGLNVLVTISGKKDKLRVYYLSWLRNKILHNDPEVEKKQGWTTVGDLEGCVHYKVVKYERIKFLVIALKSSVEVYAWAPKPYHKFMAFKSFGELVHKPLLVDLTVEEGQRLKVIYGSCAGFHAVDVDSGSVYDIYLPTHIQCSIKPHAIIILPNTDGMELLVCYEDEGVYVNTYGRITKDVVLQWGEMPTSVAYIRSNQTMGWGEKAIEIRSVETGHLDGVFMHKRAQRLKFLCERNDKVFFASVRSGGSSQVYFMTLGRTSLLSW

[4] = biological target: Receptor tyrosine-protein kinase erbB-4 (Homo sapiens) (UniProt Q15303); experiment: Inhibition of ERBB4 (unknown origin) at 10 uM by Ambit Kinomescan binding assay
Receptor tyrosine-protein kinase erbB-4 (Homo sapiens), sequence (Q15303 whole entry): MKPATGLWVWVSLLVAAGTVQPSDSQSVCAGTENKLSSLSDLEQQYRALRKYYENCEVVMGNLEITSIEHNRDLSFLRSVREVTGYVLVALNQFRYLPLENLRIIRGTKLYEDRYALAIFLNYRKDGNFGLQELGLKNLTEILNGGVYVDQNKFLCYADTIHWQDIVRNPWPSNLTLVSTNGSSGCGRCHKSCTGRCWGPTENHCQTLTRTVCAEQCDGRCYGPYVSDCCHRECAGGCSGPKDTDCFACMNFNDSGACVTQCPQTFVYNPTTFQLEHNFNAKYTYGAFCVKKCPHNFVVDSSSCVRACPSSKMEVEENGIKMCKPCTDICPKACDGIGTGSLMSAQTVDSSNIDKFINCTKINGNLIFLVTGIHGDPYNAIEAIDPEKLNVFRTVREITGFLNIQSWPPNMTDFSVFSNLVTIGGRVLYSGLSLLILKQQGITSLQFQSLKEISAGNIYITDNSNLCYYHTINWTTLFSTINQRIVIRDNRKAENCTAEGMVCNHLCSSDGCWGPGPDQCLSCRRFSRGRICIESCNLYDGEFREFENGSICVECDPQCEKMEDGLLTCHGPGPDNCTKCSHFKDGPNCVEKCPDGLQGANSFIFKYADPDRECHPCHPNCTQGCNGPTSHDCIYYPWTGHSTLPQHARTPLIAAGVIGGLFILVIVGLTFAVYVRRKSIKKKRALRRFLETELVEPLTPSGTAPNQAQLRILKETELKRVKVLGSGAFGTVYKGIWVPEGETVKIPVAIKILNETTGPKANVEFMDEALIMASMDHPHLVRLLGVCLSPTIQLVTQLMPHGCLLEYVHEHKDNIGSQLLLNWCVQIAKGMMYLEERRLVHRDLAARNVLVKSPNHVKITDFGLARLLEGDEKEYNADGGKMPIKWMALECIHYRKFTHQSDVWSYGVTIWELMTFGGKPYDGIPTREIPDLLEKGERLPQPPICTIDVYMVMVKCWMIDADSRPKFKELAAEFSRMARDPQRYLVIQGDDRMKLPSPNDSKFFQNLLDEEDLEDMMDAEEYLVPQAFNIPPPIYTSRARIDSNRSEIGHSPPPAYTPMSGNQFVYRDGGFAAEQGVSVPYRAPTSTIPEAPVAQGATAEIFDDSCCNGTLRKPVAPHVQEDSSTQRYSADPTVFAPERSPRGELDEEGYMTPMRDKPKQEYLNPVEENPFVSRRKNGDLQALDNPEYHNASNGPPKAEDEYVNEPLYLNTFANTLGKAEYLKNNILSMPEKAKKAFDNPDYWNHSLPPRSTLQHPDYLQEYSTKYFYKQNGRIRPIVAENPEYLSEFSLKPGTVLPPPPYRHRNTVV

[5] = biological target: Tyrosine-protein kinase receptor UFO (Homo sapiens) (UniProt P30530); experiment: Inhibition of AXL ACT labeling site in human A-375 cells at 0.5 uM by KiNativ Profiling analysis relative to control; format: cell-based
Tyrosine-protein kinase receptor UFO (Homo sapiens), sequence (P30530 whole entry): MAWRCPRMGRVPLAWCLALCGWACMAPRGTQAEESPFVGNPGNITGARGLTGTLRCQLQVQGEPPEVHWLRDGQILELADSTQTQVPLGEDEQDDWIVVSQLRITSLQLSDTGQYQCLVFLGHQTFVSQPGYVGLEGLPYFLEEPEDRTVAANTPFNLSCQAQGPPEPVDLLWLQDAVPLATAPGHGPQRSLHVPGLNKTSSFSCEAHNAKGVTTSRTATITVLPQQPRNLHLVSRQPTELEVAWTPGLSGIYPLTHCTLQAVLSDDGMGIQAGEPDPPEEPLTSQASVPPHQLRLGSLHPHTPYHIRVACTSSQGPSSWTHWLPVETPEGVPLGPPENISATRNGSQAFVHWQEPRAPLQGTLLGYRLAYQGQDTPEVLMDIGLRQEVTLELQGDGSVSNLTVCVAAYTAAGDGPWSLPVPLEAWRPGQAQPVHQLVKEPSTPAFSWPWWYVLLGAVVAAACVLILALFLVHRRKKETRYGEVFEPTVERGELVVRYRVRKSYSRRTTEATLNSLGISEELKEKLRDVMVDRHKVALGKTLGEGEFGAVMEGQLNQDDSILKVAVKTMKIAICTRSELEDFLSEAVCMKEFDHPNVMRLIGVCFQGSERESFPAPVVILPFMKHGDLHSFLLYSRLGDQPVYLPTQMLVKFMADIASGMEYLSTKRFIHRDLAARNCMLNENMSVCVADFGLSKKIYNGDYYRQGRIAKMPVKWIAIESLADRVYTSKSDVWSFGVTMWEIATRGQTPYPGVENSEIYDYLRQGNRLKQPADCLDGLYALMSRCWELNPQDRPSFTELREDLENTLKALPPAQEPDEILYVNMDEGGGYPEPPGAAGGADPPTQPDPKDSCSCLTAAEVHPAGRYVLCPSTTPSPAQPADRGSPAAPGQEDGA
Outline: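 Live A375 melanoma cells were treated with compound at 5 or 0.5 μM, then lysed. Lysates were labeled with a lysine-reactive ATP or ADP-biotin probe. Read-out was the compound's protection of kinase labeling sites from probe labeling (KiNativ).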

[6] = biological target: Leukocyte tyrosine kinase receptor (Homo sapiens) (UniProt P29376); experiment: Inhibition of LTK (unknown origin) at 10 uM by Ambit Kinomescan binding assay relative to control
[7] = biological target: Mitogen-activated protein kinase 14 (Homo sapiens, UniProt Q16539); experiment: Inhibition of p38a in human Huh-7 cells at 10 uM by KiNativ Profiling analysis relative to control; format: cell-based
Mitogen-activated protein kinase 14, sequence (Q16539 whole entry): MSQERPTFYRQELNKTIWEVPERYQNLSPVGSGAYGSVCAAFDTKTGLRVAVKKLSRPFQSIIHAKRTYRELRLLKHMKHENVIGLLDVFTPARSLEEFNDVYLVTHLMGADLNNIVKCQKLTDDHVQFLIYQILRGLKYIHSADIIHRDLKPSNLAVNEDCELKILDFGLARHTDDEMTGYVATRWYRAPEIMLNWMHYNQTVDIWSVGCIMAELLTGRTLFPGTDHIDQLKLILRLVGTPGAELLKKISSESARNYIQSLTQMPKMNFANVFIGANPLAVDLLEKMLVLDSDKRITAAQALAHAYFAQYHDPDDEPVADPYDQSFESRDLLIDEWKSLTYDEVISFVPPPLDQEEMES

[8] = biological target: Serine/threonine-protein kinase 25 (Homo sapiens) (UniProt O00506); experiment: Inhibition of YSK1 ATP labeling site in human Huh-7 cells at 1 uM by KiNativ Profiling analysis relative to control; format: cell-based
Serine/threonine-protein kinase 25 (Homo sapiens), sequence (O00506 whole entry, looked up): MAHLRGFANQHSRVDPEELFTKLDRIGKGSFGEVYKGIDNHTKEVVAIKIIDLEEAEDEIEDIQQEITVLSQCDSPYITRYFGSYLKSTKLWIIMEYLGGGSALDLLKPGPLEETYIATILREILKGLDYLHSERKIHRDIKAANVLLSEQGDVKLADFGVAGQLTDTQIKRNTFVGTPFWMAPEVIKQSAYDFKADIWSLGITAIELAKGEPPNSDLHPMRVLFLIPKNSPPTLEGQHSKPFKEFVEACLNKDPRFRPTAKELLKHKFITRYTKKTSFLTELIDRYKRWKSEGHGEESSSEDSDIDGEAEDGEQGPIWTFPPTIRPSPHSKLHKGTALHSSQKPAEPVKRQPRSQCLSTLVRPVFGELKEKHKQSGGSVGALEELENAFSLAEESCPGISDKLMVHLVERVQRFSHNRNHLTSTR

[9] = biological target: T1, Ephrin type-B receptor 2 (Homo sapiens) (UniProt P29323); experiment: Inhibition of EPHB2 (unknown origin) at 10 uM by Ambit Kinomescan binding assay relative to control
T1 sequence (whole entry): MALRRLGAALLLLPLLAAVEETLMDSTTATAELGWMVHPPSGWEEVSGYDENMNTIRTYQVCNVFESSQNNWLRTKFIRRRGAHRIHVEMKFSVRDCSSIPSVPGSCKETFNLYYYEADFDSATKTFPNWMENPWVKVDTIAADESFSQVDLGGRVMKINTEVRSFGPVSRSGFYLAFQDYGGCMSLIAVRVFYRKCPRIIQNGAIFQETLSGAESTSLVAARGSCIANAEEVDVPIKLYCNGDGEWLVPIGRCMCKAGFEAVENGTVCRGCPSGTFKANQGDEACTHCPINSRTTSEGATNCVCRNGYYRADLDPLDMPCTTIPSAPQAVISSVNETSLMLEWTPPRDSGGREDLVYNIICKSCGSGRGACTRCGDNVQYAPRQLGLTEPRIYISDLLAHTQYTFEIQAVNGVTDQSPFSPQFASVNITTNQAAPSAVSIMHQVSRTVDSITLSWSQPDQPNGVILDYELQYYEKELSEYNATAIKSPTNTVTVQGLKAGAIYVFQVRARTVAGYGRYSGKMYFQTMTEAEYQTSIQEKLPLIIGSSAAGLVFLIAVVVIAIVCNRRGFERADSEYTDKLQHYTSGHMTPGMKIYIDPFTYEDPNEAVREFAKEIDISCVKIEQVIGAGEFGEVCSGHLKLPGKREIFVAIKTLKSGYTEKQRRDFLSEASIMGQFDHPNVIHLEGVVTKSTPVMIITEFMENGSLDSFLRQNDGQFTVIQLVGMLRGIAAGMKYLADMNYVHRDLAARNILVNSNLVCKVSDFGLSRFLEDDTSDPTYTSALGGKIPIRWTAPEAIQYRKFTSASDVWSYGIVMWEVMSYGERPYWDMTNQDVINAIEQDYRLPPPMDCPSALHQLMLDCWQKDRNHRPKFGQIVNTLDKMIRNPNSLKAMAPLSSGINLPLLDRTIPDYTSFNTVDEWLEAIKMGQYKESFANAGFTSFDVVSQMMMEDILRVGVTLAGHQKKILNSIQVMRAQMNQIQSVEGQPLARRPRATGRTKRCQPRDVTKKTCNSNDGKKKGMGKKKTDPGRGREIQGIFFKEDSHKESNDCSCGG

[10] = biological target: Serine/threonine-protein kinase 4 (Homo sapiens) (UniProt Q13043); experiment: Inhibition of MST1 Lys1 labeling site harbouring AIHKETGQIVAIKQVPVESDLQEIIK in human A-375 cells at 0.5 uM by KiNativ Profiling analysis relative to control
Serine/threonine-protein kinase 4 (Homo sapiens), sequence (Q13043 whole entry, looked up): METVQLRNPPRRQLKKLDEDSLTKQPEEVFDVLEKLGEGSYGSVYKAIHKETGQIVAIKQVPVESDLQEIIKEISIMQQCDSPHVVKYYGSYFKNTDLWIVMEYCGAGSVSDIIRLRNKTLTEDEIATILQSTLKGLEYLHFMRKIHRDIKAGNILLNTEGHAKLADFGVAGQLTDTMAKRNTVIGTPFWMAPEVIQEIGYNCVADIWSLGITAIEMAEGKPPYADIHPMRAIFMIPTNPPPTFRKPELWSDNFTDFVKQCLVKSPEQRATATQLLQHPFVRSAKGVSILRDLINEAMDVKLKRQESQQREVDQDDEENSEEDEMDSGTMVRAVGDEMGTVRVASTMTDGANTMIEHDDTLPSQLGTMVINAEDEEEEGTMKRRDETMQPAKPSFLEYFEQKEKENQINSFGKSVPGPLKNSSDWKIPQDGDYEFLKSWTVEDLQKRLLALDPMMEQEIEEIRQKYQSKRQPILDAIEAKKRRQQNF

[11] = biological target: RAC-gamma serine/threonine-protein kinase (Homo sapiens) (UniProt Q9Y243); experiment: Inhibition of AKT3 (unknown origin) at 1 uM by Ambit Kinomescan binding assay relative to control
[12] = biological target: T2, Serine/threonine-protein kinase D3 (Homo sapiens) (UniProt O94806); experiment: Inhibition of PKD3 Lys2 labeling site in human Huh-7 cell lysate at 1 uM by KiNativ Profiling analysis relative to control; format: subcellular
T2 sequence (whole entry): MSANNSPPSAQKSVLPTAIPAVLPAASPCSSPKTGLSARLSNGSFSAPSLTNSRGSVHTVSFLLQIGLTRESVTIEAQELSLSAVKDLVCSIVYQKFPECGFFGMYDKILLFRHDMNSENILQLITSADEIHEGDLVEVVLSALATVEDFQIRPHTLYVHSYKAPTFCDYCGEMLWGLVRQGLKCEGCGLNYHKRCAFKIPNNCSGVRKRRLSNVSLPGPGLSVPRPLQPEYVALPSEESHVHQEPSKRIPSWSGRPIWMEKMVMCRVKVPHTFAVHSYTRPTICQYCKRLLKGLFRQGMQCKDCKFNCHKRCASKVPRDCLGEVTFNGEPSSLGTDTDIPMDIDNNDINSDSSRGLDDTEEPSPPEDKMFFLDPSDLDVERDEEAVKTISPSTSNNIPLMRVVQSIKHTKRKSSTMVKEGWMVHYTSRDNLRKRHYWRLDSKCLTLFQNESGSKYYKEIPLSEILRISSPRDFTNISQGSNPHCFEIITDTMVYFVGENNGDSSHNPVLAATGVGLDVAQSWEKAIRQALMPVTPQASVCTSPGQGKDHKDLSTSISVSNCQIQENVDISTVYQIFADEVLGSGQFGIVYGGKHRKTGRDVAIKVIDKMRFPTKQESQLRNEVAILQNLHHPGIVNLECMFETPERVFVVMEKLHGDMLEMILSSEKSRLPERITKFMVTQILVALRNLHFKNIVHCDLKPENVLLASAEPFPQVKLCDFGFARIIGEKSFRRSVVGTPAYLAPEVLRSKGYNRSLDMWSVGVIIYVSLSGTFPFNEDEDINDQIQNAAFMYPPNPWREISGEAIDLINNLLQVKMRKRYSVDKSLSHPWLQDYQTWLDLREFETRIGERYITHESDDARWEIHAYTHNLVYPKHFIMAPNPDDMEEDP

## CCN1CCN(Cc2ccc(NC(=O)c3ccc(C)c(Oc4ccnc5[nH]ccc45)c3)cc2C(F)(F)F)CC1
[1]
  inhibition: inactive
[2]
  inhibition: -8.8%
[3]
  inhibition: 92.7%
[4]
  inhibition: 28%
[5]
  inhibition: 2.3%
[6]
  inhibition: 1.2%
[7]
  inhibition: 98.5%
[8]
  inhibition: 18%
[9]
  inhibition: 11%

## CCN1CCN(Cc2ccc(NC(=O)c3ccc(C)c(/C=C/c4cnc5[nH]ccc5c4OC)c3)cc2C(F)(F)F)CC1
[10]
  inhibition: -4.7%
[11]
  inhibition: 100%

## CNc1cc(Oc2cc(C(=O)Nc3cc(N4CCN(C)CC4)cc(C(F)(F)F)c3)ccc2C)ncn1
[12]
  inhibition: 12.4%
